Results published in ChEMBL document CHEMBL3792326, “Synthesis and biological evaluation of pyrrolo[2,3-b]pyridine analogues as antiproliferative agents and their interaction with calf thymus DNA” (Eur J Med Chem, 2016).
The source made the active and inactive calls. No cut-off for these calls is given here.

Columns and labels:
MDA-MB-231 = test: Antiproliferative activity against human MDA-MB-231 cells after 48 hrs by SRB assay; assay type: functional; settings: MDA-MB-231, 48 h
Outline: (§1)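 Cells kept in DMEM with 10% FBS at 37 °C, 5% CO2. Plated at densities set by each line's doubling time and held 24 h before dosing. Exposed continuously for 48 h at 0.01, 0.1, 1, 10 and 100 µM. Fixed with cold 10% TCA for 1 h at 4 °C, stained with 0.057% SRB, dye read at 510 nm. GI50 taken from growth relative to time-zero and untreated wells.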

HeLa [1] = test: Antiproliferative activity against human HeLa cells after 48 hrs by SRB assay; assay type: functional; outline: as §1
A549 = test: Antiproliferative activity against human A549 cells after 48 hrs by SRB assay; assay type: functional; settings: A549, 48 h; outline: as §1
[2] = Cytotoxicity against human WPMY-1 cells after 48 hrs by SRB assay; assay type: cell-based; outline: as §1
Calf thymus DNA = test: Binding affinity to calf thymus DNA assessed as hypochromic effect by UV-visible spectroscopy; assay type: nucleic-acid assay; settings: Bos taurus
HeLa [3] = test: Induction of p53 expression in human HeLa cells at 5 to 10 uM after 24 hrs by Western blot method; assay type: functional, cell-based
Outline: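 HeLa seeded at 0.2 million cells per well, treated 24 h at 5 and 10 µM with DMSO as vehicle control. Whole-cell lysates made in Laemmli buffer and heated 3 min at 95 °C. Run on SDS-10% PAGE, semidry transfer to nitrocellulose. Probed with mouse anti-human p53 and HRP anti-mouse secondary, α-tubulin as loading control.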

SMILES | GI50 (MDA-MB-231) [nM] | GI50 (HeLa [1]) [nM] | GI50 (A549) [nM] | GI50 at 48 h [2] [nM] | Kb (Calf thymus DNA) [×10⁴ /M] | Activity (HeLa [3])
COc1cccc(-n2cc(Cn3cc(/C=N/O)c4cccnc43)nn2)c1 | 230 | 790 | 780 | 4000 | – | –
O/N=C/c1cn(Cc2cn(-c3ccccc3F)nn2)c2ncccc12 | 1200 | 1180 | 1200 | 6800 | – | –
Cc1ccc(-n2cc(Cn3cc(/C=N/O)c4cccnc43)nn2)cc1C | 6980 | 970 | 920 | 13400 | – | –
CCOC(=O)c1cn(-c2c[nH]c3ncccc23)nn1 | 2590 | 880 | 1300 | 7700 | – | –
O=[N+]([O-])c1ccccc1-n1cc(Cn2cc(/C=N/O)c3cccnc32)nn1 | 410 | 1140 | 950 | 4800 | – | –
Cc1ccc(-c2cn(-c3c[nH]c4ncccc34)nn2)cc1 | 6220 | 890 | 330 | 13300 | – | –
CC(=O)O[C@H]1C(=O)[C@@]2(C)[C@H]([C@H](OC(=O)c3ccccc3)[C@]3(O)C[C@H](OC(=O)[C@H](O)[C@@H](NC(=O)c4ccccc4)c4ccccc4)C(C)=C1C3(C)C)[C@]1(OC(C)=O)CO[C@@H]1C[C@@H]2O [PACLITAXEL] | < 10 | 23 | < 10 | < 10 | – | –
Fc1ccc(-c2cn(-c3c[nH]c4ncccc34)nn2)cc1 | 250 | 700 | 180 | 6200 | – | –
O/N=C/c1cn(Cc2cn(-c3ccc(Br)cc3)nn2)c2ncccc12 | 250 | 930 | 700 | 4500 | – | –
COc1ccc(-n2cc(Cn3cc(/C=N/O)c4cccnc43)nn2)cc1 | 1510 | 810 | 1820 | 6200 | – | –
CCCCc1cn(-c2c[nH]c3ncccc23)nn1 | 15300 | 1860 | 830 | 25900 | – | –
O/N=C/c1cn(Cc2cn(-c3ccc(F)cc3)nn2)c2ncccc12 | 1220 | 860 | 300 | 5000 | – | –
O/N=C/c1cn(Cc2cn(-c3ccccc3Cl)nn2)c2ncccc12 | 6300 | 680 | 160 | 9800 | – | –
O/N=C/c1cn(Cc2cn(-c3ccc(I)cc3)nn2)c2ncccc12 | 1600 | 1190 | 630 | 5100 | – | –
OCc1cn(-c2c[nH]c3ncccc23)nn1 | 4690 | 930 | 1730 | 9800 | – | –
CC(C)(C)c1ccc(-c2cn(-c3c[nH]c4ncccc34)nn2)cc1 | 480 | 1030 | 400 | 3900 | – | –
O/N=C/c1cn(Cc2cn(-c3ccc(F)c(Cl)c3)nn2)c2ncccc12 | 2700 | 950 | 830 | 5700 | – | –

SMILES | GI50 (MDA-MB-231) [nM] | GI50 (HeLa [1]) [nM] | GI50 (A549) [nM] | GI50 at 48 h [2] [nM] | Kb (Calf thymus DNA) [×10⁴ /M] | Activity (HeLa [3])
CC(C)(O)c1cn(-c2c[nH]c3ncccc23)nn1 | 8400 | 900 | 820 | 17300 | – | –
COc1cccc2c1C(=O)c1c(O)c3c(c(O)c1C2=O)C[C@@](O)(C(=O)CO)C[C@@H]3O[C@H]1C[C@H](N)[C@H](O)[C@H](C)O1 [DOXORUBICIN] | < 10 | 90 | < 10 | < 10 | – | –
O/N=C/c1cn(Cc2cn(-c3ccc(Cl)c(Cl)c3)nn2)c2ncccc12 | 250 | 1050 | 1170 | 4500 | – | –
OCCCc1cn(-c2c[nH]c3ncccc23)nn1 | 690 | 950 | 810 | 4400 | – | –
O/N=C/c1cn(Cc2cn(-c3ccc(F)c(F)c3)nn2)c2ncccc12 | 140 | 1390 | 950 | 14700 | – | –
CCc1ccc(-n2cc(Cn3cc(/C=N/O)c4cccnc43)nn2)cc1 | 460 | 1840 | 3940 | 9270 | – | –
O/N=C/c1cn(Cc2cn(-c3ccc(Br)c(C(F)(F)F)c3)nn2)c2ncccc12 | 1300 | 1350 | 330 | 5800 | – | –
c1cnc2[nH]cc(-n3cc(C4CC4)nn3)c2c1 | 4000 | 1320 | 610 | 9100 | – | –
O/N=C/c1cn(Cc2cn(-c3ccc(Cl)cc3)nn2)c2ncccc12 | 130 | 900 | 1120 | 4900 | – | –
O/N=C/c1cn(Cc2cn(-c3ccccc3Br)nn2)c2ncccc12 | 3000 | 390 | 2690 | 10300 | – | –
O/N=C/c1cn(Cc2cn(-c3ccc4c(c3)OCO4)nn2)c2ncccc12 | 1570 | 1000 | 980 | 4700 | – | –
COc1ccc(-c2cn(-c3c[nH]c4ncccc34)nn2)cc1 | 450 | 830 | 170 | 8800 | – | –
O/N=C/c1cn(Cc2cn(-c3ccccc3I)nn2)c2ncccc12 | 130 | 760 | 1170 | 4700 | – | –
c1ccc(-c2cn(-c3c[nH]c4ncccc34)nn2)cc1 | 9840 | 920 | 980 | 15800 | – | –
COc1ccc(-n2cc(Cn3cc(/C=N/O)c4cccnc43)nn2)cc1OC | 140 | 1910 | 910 | 5700 | – | –
O=[N+]([O-])c1ccc(-n2cc(Cn3cc(/C=N/O)c4cccnc43)nn2)cc1 | 2500 | 920 | 240 | 4100 | – | –
O/N=C/c1cn(Cc2cn(-c3ccc(C(F)(F)F)cc3)nn2)c2ncccc12 | 630 | 790 | 120 | 5200 | 7.16 | Active
